Data reported in ChEMBL document CHEMBL1127388, “Synthesis and structure-activity relationships in a series of antiinflammatory corticosteroid analogues, halomethyl androstane-17 beta-carbothioates and -17 beta-carboselenoates” (1994).

Tests used:
Format in all cases: functional
Homo sapiens = species: Homo sapiens; test: Tested for human vasoconstrictor activity relative to fluocinolone acetonide (100)
Mus musculus [1] = test: Systemic corticosteroid activity after topical application relative to fluocinolone acetonide in mice.
How it was run: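 Mice (25–30 g), nine groups of 10, given topical steroid in acetone daily for seven consecutive days; reference fluocinolone acetonide daily doses 0.47, 1.9, 7.5 and 30 µg; vehicle controls. Day after last dose, Et₂O vapor stress 1 min, re-anaesthetised with Et₂O; blood of two mice pooled; plasma corticosterone read fluorimetrically; potency from log daily dose vs corticosterone.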

Mus musculus [2] = test: Topical anti-inflammatory activity relative to fluocinolone acetonide in mice.
How it was run: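 Croton oil ear test in mice (22–28 g), nine groups of 10; steroid dissolved in croton oil (2 vol)/EtOH (20)/Et₂O (78), 0.02 mL to inner aspect of both ears; reference doses 0.015, 0.06, 0.25, 1 µg; untreated-oil controls; ears weighed after 6 h; potency from log dose vs ear weight.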

Rattus norvegicus [3] = test: Topical anti-inflammatory activity relative to fluocinolone acetonide in rats.
How it was run: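 Modified Tonelli croton oil ear test: rats (54–70 g), 7 groups of 10; graded steroid doses in croton oil (5 vol)/EtOH (20)/Et₂O (75), 0.04 mL to inner aspect of both ears (reference 0.06, 0.25, 1 µg); control gets unmedicated oil. After 6 h, CO₂ kill, ears weighed separately; relative potency by ANOVA on log dose and ear weight.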

Rattus norvegicus [4] = test: Systemic corticosteroid activity after topical application relative to fluocinolone acetonide in rats.
How it was run: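 Rats (170–200 g), seven groups of six, fur clipped, ca. 2 cm² dorsal area dosed once daily for seven days with steroid in acetone (0.02 mL; reference 0.5, 2, 8 µg). Day after final dose: Et₂O stress 1 min, 20 min later pentobarbitone i.p., cardiac blood; fluorimetric plasma corticosterone or adrenal weights; potency from log daily dose.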

Row | SMILES | Activity (Homo sapiens) | Activity (Mus musculus [1]) | Activity (Mus musculus [2]) | Activity (Rattus norvegicus [3]) | Activity (Rattus norvegicus [4])
1 | CCC(=O)O[C@]1(C(=O)SCCl)CCC2C3CCC4=CC(=O)C=C[C@]4(C)[C@@]3(F)[C@@H](O)C[C@@]21C (stereo partly specified) | 916 | 100 | 20 | – | –
2 | CCC(=O)O[C@]1(C(=O)SCF)CCC2C3C[C@H](F)C4=CC(=O)C=C[C@]4(C)[C@H]3[C@@H](O)C[C@@]21C (stereo partly specified) | 697 | >200 | 56 | 97 | –
3 | CC(=O)O[C@]1(C(=O)SCCl)[C@@H](C)CC2C3CCC4=CC(=O)C=C[C@]4(C)[C@@]3(F)[C@@H](O)C[C@@]21C (stereo partly specified) | 544 | 14.7 | 59 | 24 | 0.5
4 | CCC(=O)O[C@]1(C(=O)SCCl)[C@@H](C)CC2C3CCC4=CC(=O)C=C[C@]4(C)[C@H]3[C@@H](O)C[C@@]21C (stereo partly specified) | 295 | – | 27 | 29 | 1.4
5 | CCC(=O)O[C@]1(C(=O)SCCl)[C@@H](C)CC2C3CCC4=CC(=O)C=C[C@]4(C)[C@@]3(F)[C@@H](O)C[C@@]21C (stereo partly specified) | 1469 | 44 | 41 | 36 | 0.9
6 | CCCC(=O)O[C@]1(C(=O)SCF)[C@H](C)CC2C3C[C@H](F)C4=CC(=O)C=C[C@]4(C)[C@@]3(F)[C@@H](O)C[C@@]21C (stereo partly specified) | 299 | 0.7 | 55 | 55 | –
7 | C=C1CC2C3CCC4=CC(=O)C=C[C@]4(C)[C@@]3(F)[C@@H](O)C[C@]2(C)[C@@]1(OC(=O)CC)C(=O)[Se]CCl (stereo partly specified) | 200 | 2 | 40 | 16 | –
8 | CCC(=O)O[C@]1(C(=O)SCF)[C@@H](C)CC2C3CCC4=CC(=O)C=C[C@]4(C)[C@H]3[C@@H](O)C[C@@]21C (stereo partly specified) | 800 | – | 50 | 44 | 5.1
9 | CCC(=O)O[C@]1(C(=O)SCF)[C@H](C)CC2C3CCC4=CC(=O)C=C[C@]4(C)[C@@]3(F)[C@@H](O)C[C@@]21C (stereo partly specified) | 653 | – | – | – | –
10 | C=C1CC2C3CCC4=CC(=O)C=C[C@]4(C)[C@@]3(F)[C@@H](O)C[C@]2(C)[C@@]1(OC(=O)CC)C(=O)SCF (stereo partly specified) | 1497 | 44 | 41 | 20 | 2.5
11 | CCC(=O)O[C@]1(C(=O)SCI)[C@@H](C)CC2C3CCC4=CC(=O)C=C[C@]4(C)[C@@]3(F)[C@@H](O)C[C@@]21C (stereo partly specified) | 41 | – | – | – | –
12 | CC(=O)O[C@]1(C(=O)SCF)[C@@H](C)CC2C3CCC4=CC(=O)C=C[C@]4(C)[C@@]3(F)[C@@H](O)C[C@@]21C (stereo partly specified) | 1388 | – | 67 | 40 | 13.5
13 | CCC(=O)O[C@]1(C(=O)SCF)[C@H](C)C[C@H]2[C@@H]3C[C@H](F)C4=CC(=O)C=C[C@]4(C)[C@@]3(F)[C@@H](O)C[C@@]21C [FLUTICASONE PROPIONATE] | 945 | 1 | 113 | 85 | 1.5
14 | CC(=O)O[C@]1(C(=O)SCF)[C@H](C)CC2C3C[C@H](F)C4=CC(=O)C=C[C@]4(C)[C@@]3(F)[C@@H](O)C[C@@]21C (stereo partly specified) | 392 | 2.9 | 76 | 88 | 3
15 | CCC(=O)O[C@]1(C(=O)SCF)CCC2C3CCC4=CC(=O)C=C[C@]4(C)[C@@]3(F)[C@@H](O)C[C@@]21C (stereo partly specified) | 1984 | 149 | 63 | 39 | 1.5
16 | C=C1CC2C3C[C@H](F)C4=CC(=O)C=C[C@]4(C)[C@@]3(F)[C@@H](O)C[C@]2(C)[C@@]1(OC(=O)CC)C(=O)SCF (stereo partly specified) | 1048 | >100 | 197 | – | –
17 | CCC(=O)O[C@]1(C(=O)SCF)[C@@H](C)CC2C3CCC4=CC(=O)C=C[C@]4(C)[C@@]3(F)[C@@H](O)C[C@@]21C (stereo partly specified) | 1262 | 450 | 89 | 39 | 13
18 | CCC(=O)O[C@]1(C(=O)SCCl)[C@H](C)CC2C3C[C@H](F)C4=CC(=O)C=C[C@]4(C)[C@@]3(F)[C@@H](O)C[C@@]21C (stereo partly specified) | 124 | 0.04 | 56 | 29 | <0.02
19 | CCC(=O)O[C@]1(C(=O)SCBr)[C@@H](C)CC2C3CCC4=CC(=O)C=C[C@]4(C)[C@@]3(F)[C@@H](O)C[C@@]21C (stereo partly specified) | 254 | – | – | – | –
20 | C=C1CC2C3CCC4=CC(=O)C=C[C@]4(C)[C@@]3(F)[C@@H](O)C[C@]2(C)[C@@]1(OC(=O)CC)C(=O)SCCl (stereo partly specified) | 365 | 2 | 42 | 12 | 0.8
21 | C=C1CC2C3C[C@H](F)C4=CC(=O)C=C[C@]4(C)[C@@]3(F)[C@@H](O)C[C@]2(C)[C@@]1(OC(=O)CC)C(=O)SCCl (stereo partly specified) | 170 | >100 | 108 | – | –
22 | CCCC(=O)O[C@]1(C(=O)SCCl)[C@@H](C)CC2C3CCC4=CC(=O)C=C[C@]4(C)[C@@]3(F)[C@@H](O)C[C@@]21C (stereo partly specified) | 143 | – | – | – | –
23 | C=C1CC2C3CCC4=CC(=O)C=C[C@]4(C)[C@@]3(F)[C@@H](O)C[C@]2(C)[C@@]1(OC(=O)CC)C(=O)[Se]C (stereo partly specified) | 187 | – | 27 | 19 | <0.2
24 | CC1(C)O[C@@H]2C[C@H]3[C@@H]4C[C@H](F)C5=CC(=O)C=C[C@]5(C)[C@@]4(F)[C@@H](O)C[C@]3(C)[C@]2(C(=O)CO)O1 [FLUOCINOLONE ACETONIDE] | 100 | 100 | 100 | 100 | 100
